This note sets out measurements from ChEMBL document CHEMBL1125098, “Lipophilic 1,3-xylyl-21-crown-6 macrocyclic polyether 2-carboxylic acids as biological mimics of the ionophore antibiotics” (1990).

SMILES strings stand for the structures. Converted amounts (≈) assume the structure as drawn.

Broadly, the MIC is the lowest concentration that inhibits growth of the organism. Low readings indicate inhibition by little substance, high ones a need for much substance.

One assay concerns Clostridium perfringens. As to the kind of experiment: Antibacterial activity was determined against Clostridium perfringens 10A002. Type of assay: functional.
Conditions: not given
A digest of the protocol:
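Agar dilution MIC on BHI agar, twelve 2-fold dilutions of drug starting at 200 μg/mL. Overnight BHI broth cultures (37 °C) diluted 100-fold; about 10000–20000 cells spotted per point by multiple inoculator. Plates read after 18 h at 37 °C, single colonies disregarded. Incubated anaerobically under 80% N₂, 10% CO₂, 10% H₂ in an anaerobic chamber.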
With `CC(C)(C)CC(C)(C)c1cc(CCc2ccccc2)c2c(c1)OCCOCCOCc1cc(C(C)(C)C)cc(c1C(=O)O)COCCOCCO2`, it took 1.56 µg/mL (≈ 2.21 µM) to inhibit growth (MIC).
On the same count and under the same terms, the same measure for `CC(C)(C)c1ccc(OCC2COc3ccccc3OCCOCCOCCOCc3cc(C(C)(C)C)cc(c3C(=O)O)CO2)cc1` (stereo unspecified): 1.56 µg/mL (≈ 2.4 µM).
On the same count and under the same terms, the same measure for `COCc1cc(C(C)(C)CC(C)(C)C)cc2c1OCCOCCOCc1cc(C(C)(C)C)cc(c1C(=O)O)COCCOCCO2`: 25 µg/mL (≈ 38.8 µM).
Same read-out and setting: for `CC(C)(C)CC(C)(C)c1ccc2c(c1)OCCOCCOCc1cc(C(C)(C)C)cc(c1C(=O)O)COCCOCCO2` the value was 6.25 µg/mL (≈ 10.4 µM).
As to `Cc1cc(C(C)(C)CC(C)(C)C)cc2c1OCCOCCOCCOCc1cc(C(C)(C)C)cc(c1C(=O)O)COCCOCCOCCO2`, the MIC came out at 12.5 µg/mL (≈ 17.8 µM).
On the same count and under the same terms, the same measure for `CC(C)(C)CC(C)(C)c1cc(Cc2ccccc2)c2c(c1)OCCOCCOCc1cc(C(C)(C)C)cc(c1C(=O)O)COCCOCCO2`: 1.56 µg/mL (≈ 2.26 µM).

The species named for another assay is Bos taurus. As to the kind of experiment: In vitro rumen propionic acid test procedure, 50 ug/mL.
Conditions: not given
Type of assay: functional. A digest of the protocol:
(§1)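 Filtered rumen fluid (10 mL) with 400 mg substrate (68% corn starch, 17% cellulose, 15% extracted soybean meal) and pH 6.8 buffer, compound at 50 or 20 μg/mL; N2-gassed, shaken at 39 °C ~6 h, triplicate. Stopped with metaphosphoric acid, then GLC peak heights of acetic/propionic/butyric acids; response expressed relative to monensin at 10 μg/mL versus untreated controls.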
`Cc1cc(C(C)(C)CC(C)(C)C)cc2c1OCCOCCOCc1cccc(c1C(=O)O)COCCOCCO2` yielded a Stimulation of 0.87%.
The same measure, in the same setting: for `COc1cc2c(C(=O)O)c(c1)COCCOCCOc1c(C)cc(C(C)(C)CC(C)(C)C)cc1OCCOCCOC2` the value was 0.42%.
On the same count and under the same terms, the same measure for `Cc1cc(C(C)(C)CC(C)(C)C)cc2c1OCCOCCOCc1cc(Br)cc(c1C(=O)O)COCCOCCO2`: 0.53%; for `CC(C)(C)CC(C)(C)c1cc(CCc2ccccc2)c2c(c1)OCCOCCOCc1cc(C(C)(C)C)cc(c1C(=O)O)COCCOCCO2`: 1.09%; for `CC(C)(C)c1ccc(OCC2COc3ccccc3OCCOCCOCCOCc3cc(C(C)(C)C)cc(c3C(=O)O)CO2)cc1` (stereo unspecified): 1.06%.
Still for that read-out and setting: the same measure for `COCc1cc(C(C)(C)CC(C)(C)C)cc2c1OCCOCCOCc1cc(C(C)(C)C)cc(c1C(=O)O)COCCOCCO2`: 0.64%; for `CC(C)(C)CC(C)(C)c1ccc2c(c1)OCCOCCOCc1cc(C(C)(C)C)cc(c1C(=O)O)COCCOCCO2`: 0.97%; for `Cc1cc(C(C)(C)CC(C)(C)C)cc2c1OCCOCCOCCOCc1cc(C(C)(C)C)cc(c1C(=O)O)COCCOCCOCCO2`: 0.41%.
`CC(C)(C)CC(C)(C)c1cc(Cc2ccccc2)c2c(c1)OCCOCCOCc1cc(C(C)(C)C)cc(c1C(=O)O)COCCOCCO2`: the Stimulation was found to be 0.76%.

Tested on in a further assay: not listed separately
Kind of assay: Antibacterial activity Streptococcus zooepidemicus 02H001. Type of assay: functional, Streptococcus equi subsp. zooepidemicus. The conditions noted are these: Streptococcus equi. A digest of the protocol: (§2)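 Agar dilution MIC on BHI agar: overnight BHI broth cultures (37 °C) diluted 100-fold, ~10000–20000 cells spotted by multiple inoculator; twelve 2-fold dilutions starting at 200 μg/mL; plates read after 18 h at 37 °C, single colonies disregarded. Compounds tested as macrocyclic carboxylate salts.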
In the case of `Cc1cc(C(C)(C)CC(C)(C)C)cc2c1OCCOCCOCc1cccc(c1C(=O)O)COCCOCCO2`, the MIC was 50 µg/mL (≈ 89.5 µM).
Take `COc1cc2c(C(=O)O)c(c1)COCCOCCOc1c(C)cc(C(C)(C)CC(C)(C)C)cc1OCCOCCOC2`: 25 µg/mL (≈ 42.5 µM) was the least that counted as inhibitory (MIC).
On the same count and under the same terms, for `Cc1cc(C(C)(C)CC(C)(C)C)cc2c1OCCOCCOCc1cc(Br)cc(c1C(=O)O)COCCOCCO2` the value was 12.5 µg/mL (≈ 19.6 µM); for `CC(C)(C)CC(C)(C)c1cc(CCc2ccccc2)c2c(c1)OCCOCCOCc1cc(C(C)(C)C)cc(c1C(=O)O)COCCOCCO2`, 1.56 µg/mL (≈ 2.21 µM); for `CC(C)(C)c1ccc(OCC2COc3ccccc3OCCOCCOCCOCc3cc(C(C)(C)C)cc(c3C(=O)O)CO2)cc1` (stereo unspecified), 3.12 µg/mL (≈ 4.79 µM).
Still for that read-out and setting: the same measure for `COCc1cc(C(C)(C)CC(C)(C)C)cc2c1OCCOCCOCc1cc(C(C)(C)C)cc(c1C(=O)O)COCCOCCO2`: 25 µg/mL (≈ 38.8 µM); for `CC(C)(C)CC(C)(C)c1ccc2c(c1)OCCOCCOCc1cc(C(C)(C)C)cc(c1C(=O)O)COCCOCCO2`: 6.25 µg/mL (≈ 10.4 µM).
`Cc1cc(C(C)(C)CC(C)(C)C)cc2c1OCCOCCOCCOCc1cc(C(C)(C)C)cc(c1C(=O)O)COCCOCCOCCO2` had an MIC of 6.25 µg/mL (≈ 8.89 µM).
Compound `CC(C)(C)CC(C)(C)c1cc(Cc2ccccc2)c2c(c1)OCCOCCOCc1cc(C(C)(C)C)cc(c1C(=O)O)COCCOCCO2` yielded an MIC of 3.12 µg/mL (≈ 4.52 µM).

The species named for the next assay is Bos taurus. As to the kind of experiment: In vitro rumen propionic acid test procedure, 20 ug/mL. The class given is functional.
Conditions: not given
A digest of the protocol:
as §1
The compound `Cc1cc(C(C)(C)CC(C)(C)C)cc2c1OCCOCCOCc1cccc(c1C(=O)O)COCCOCCO2` had a Stimulation of 0.33%.
Still for that read-out and setting: the same measure for `COc1cc2c(C(=O)O)c(c1)COCCOCCOc1c(C)cc(C(C)(C)CC(C)(C)C)cc1OCCOCCOC2`: 0.04%; for `Cc1cc(C(C)(C)CC(C)(C)C)cc2c1OCCOCCOCc1cc(Br)cc(c1C(=O)O)COCCOCCO2`: 0.06%; for `CC(C)(C)CC(C)(C)c1cc(CCc2ccccc2)c2c(c1)OCCOCCOCc1cc(C(C)(C)C)cc(c1C(=O)O)COCCOCCO2`: 0.32%.
Still for that read-out and setting: for `CC(C)(C)c1ccc(OCC2COc3ccccc3OCCOCCOCCOCc3cc(C(C)(C)C)cc(c3C(=O)O)CO2)cc1` (stereo unspecified) the value was 0.6%.
Still for that read-out and setting: for `COCc1cc(C(C)(C)CC(C)(C)C)cc2c1OCCOCCOCc1cc(C(C)(C)C)cc(c1C(=O)O)COCCOCCO2` the value was 0.2%; for `CC(C)(C)CC(C)(C)c1ccc2c(c1)OCCOCCOCc1cc(C(C)(C)C)cc(c1C(=O)O)COCCOCCO2`, 0.64%.
Compound `Cc1cc(C(C)(C)CC(C)(C)C)cc2c1OCCOCCOCCOCc1cc(C(C)(C)C)cc(c1C(=O)O)COCCOCCOCCO2` yielded a Stimulation of 0.11%.
With `CC(C)(C)CC(C)(C)c1cc(Cc2ccccc2)c2c(c1)OCCOCCOCc1cc(C(C)(C)C)cc(c1C(=O)O)COCCOCCO2`, the Stimulation was 0.44%.

The test system of another assay is Staphylococcus aureus. As to the kind of experiment: Antibacterial activity against Staphylococcus aureus 01A005.
Conditions: not given
Type of assay: functional. A digest of the protocol: as §2
Compound `Cc1cc(C(C)(C)CC(C)(C)C)cc2c1OCCOCCOCc1cccc(c1C(=O)O)COCCOCCO2` displayed a minimum inhibitory concentration (MIC) of 25 µg/mL (≈ 44.7 µM).
On the same count and under the same terms, for `COc1cc2c(C(=O)O)c(c1)COCCOCCOc1c(C)cc(C(C)(C)CC(C)(C)C)cc1OCCOCCOC2` the value was 50 µg/mL (≈ 84.9 µM); for `Cc1cc(C(C)(C)CC(C)(C)C)cc2c1OCCOCCOCc1cc(Br)cc(c1C(=O)O)COCCOCCO2`, 12.5 µg/mL (≈ 19.6 µM); for `CC(C)(C)CC(C)(C)c1cc(CCc2ccccc2)c2c(c1)OCCOCCOCc1cc(C(C)(C)C)cc(c1C(=O)O)COCCOCCO2`, 6.25 µg/mL (≈ 8.87 µM).
The same measure, in the same setting: for `CC(C)(C)c1ccc(OCC2COc3ccccc3OCCOCCOCCOCc3cc(C(C)(C)C)cc(c3C(=O)O)CO2)cc1` (stereo unspecified) the value was 1.56 µg/mL (≈ 2.4 µM); for `COCc1cc(C(C)(C)CC(C)(C)C)cc2c1OCCOCCOCc1cc(C(C)(C)C)cc(c1C(=O)O)COCCOCCO2`, 12.5 µg/mL (≈ 19.4 µM); for `CC(C)(C)CC(C)(C)c1ccc2c(c1)OCCOCCOCc1cc(C(C)(C)C)cc(c1C(=O)O)COCCOCCO2`, 12.5 µg/mL (≈ 20.8 µM).
The same measure, in the same setting: the same measure for `Cc1cc(C(C)(C)CC(C)(C)C)cc2c1OCCOCCOCCOCc1cc(C(C)(C)C)cc(c1C(=O)O)COCCOCCOCCO2`: 12.5 µg/mL (≈ 17.8 µM); for `CC(C)(C)CC(C)(C)c1cc(Cc2ccccc2)c2c(c1)OCCOCCOCc1cc(C(C)(C)C)cc(c1C(=O)O)COCCOCCO2`: 3.12 µg/mL (≈ 4.52 µM).

Tested on in a further assay: not listed separately
As to the kind of experiment: Antibacterial activity against Streptococcus equi 02I001. Type of assay: functional.
Conditions: not given
A digest of the protocol:
as §2
With `Cc1cc(C(C)(C)CC(C)(C)C)cc2c1OCCOCCOCc1cccc(c1C(=O)O)COCCOCCO2`, the lowest concentration to inhibit growth (MIC) was 12.5 µg/mL (≈ 22.4 µM).
On the same count and under the same terms, for `COc1cc2c(C(=O)O)c(c1)COCCOCCOc1c(C)cc(C(C)(C)CC(C)(C)C)cc1OCCOCCOC2` the value was 25 µg/mL (≈ 42.5 µM).
On the same count and under the same terms, for `Cc1cc(C(C)(C)CC(C)(C)C)cc2c1OCCOCCOCc1cc(Br)cc(c1C(=O)O)COCCOCCO2` the value was 6.25 µg/mL (≈ 9.8 µM); for `CC(C)(C)CC(C)(C)c1cc(CCc2ccccc2)c2c(c1)OCCOCCOCc1cc(C(C)(C)C)cc(c1C(=O)O)COCCOCCO2`, 1.56 µg/mL (≈ 2.21 µM).
Same read-out and setting: the same measure for `CC(C)(C)c1ccc(OCC2COc3ccccc3OCCOCCOCCOCc3cc(C(C)(C)C)cc(c3C(=O)O)CO2)cc1` (stereo unspecified): 1.56 µg/mL (≈ 2.4 µM); for `COCc1cc(C(C)(C)CC(C)(C)C)cc2c1OCCOCCOCc1cc(C(C)(C)C)cc(c1C(=O)O)COCCOCCO2`: 12.5 µg/mL (≈ 19.4 µM).
Compound `CC(C)(C)CC(C)(C)c1ccc2c(c1)OCCOCCOCc1cc(C(C)(C)C)cc(c1C(=O)O)COCCOCCO2` showed an MIC of 6.25 µg/mL (≈ 10.4 µM).
The same measure, in the same setting: for `Cc1cc(C(C)(C)CC(C)(C)C)cc2c1OCCOCCOCCOCc1cc(C(C)(C)C)cc(c1C(=O)O)COCCOCCOCCO2` the value was 3.12 µg/mL (≈ 4.44 µM); for `CC(C)(C)CC(C)(C)c1cc(Cc2ccccc2)c2c(c1)OCCOCCOCc1cc(C(C)(C)C)cc(c1C(=O)O)COCCOCCO2`, 3.12 µg/mL (≈ 4.52 µM).
